Measurements published in paper PMC12334575 (Nature Communications, 2025).

Legend:
Format in all cases: cell-based, Candida auris
C. auris CBS10913 = test: Intracellular drug accumulation assay; settings: C. auris CBS10913, 20 µM, 10 min, 30 °C, PBS, silicone oil centrifugation, LC-MS
Summary of the method: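 Yeast subcultured in SDB at 30 °C with shaking to mid-log (OD530 ≈ 0.6), washed twice in PBS and resuspended in PBS. Equilibrated 5 min at 30 °C, then test compound added to 20 µM final for 10 min. Cells spun at 13,000×g through pre-cooled silicone oil; intracellular compound quantified by LC-MS. Biological triplicates.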

C. auris CBS12775 = test: Checkerboard assay coniotin A with caspofungin; settings: refractory C. auris, checkerboard (Fig. 4a)
C. auris CBS 10913 = test: High-throughput screening of crude extracts and PFL fractions; settings: identified in active fractions of WAC11175, result in words
Summary of the method: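 Primary screen: C. auris CBS 10913 colonies grown on YPD agar at 30 °C for 48 h, then suspended in RPMI 1640. 1 µL crude extract or fraction added to 49 µL culture in 384-well format, in duplicate. […] OD530 read after 48 h; hits defined as ≥75% growth inhibition versus untreated. For follow-up, producer strains were regrown on Bennett's agar at 30 °C for 7 days, extracts fractionated on C18, and DMSO-dissolved fractions retested in broth microdilution.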

| Compound | Intracellular accumulation (C. auris CBS10913) | MIC of caspofungin in the presence of coniotin A (C. auris CBS12775) | Activity against C. auris (C. auris CBS 10913) |
| --- | --- | --- | --- |
| CC[C@H](C)C[C@H](C)CCCCCCCCC(=O)N[C@H]1C[C@@H](O)[C@@H](NCCN)NC(=O)[C@@H]2[C@@H](O)CCN2C(=O)[C@H]([C@H](O)CCN)NC(=O)[C@H]([C@H](O)[C@@H](O)c2ccc(O)cc2)NC(=O)[C@@H]2C[C@@H](O)CN2C(=O)[C@H]([C@@H](C)O)NC1=O [Caspofungin] | measurable accumulation | 2 µg/mL |  |
| enniatin A1 |  |  | significant activity |
| enniatin B1 |  |  | significant activity |
